Test results published in paper PMC11656131 (Angewandte Chemie (International Ed. in English), 2024).
Entries after “also recorded” stand apart in the source; their conditions may differ.

Molecular target: T1, CERT (Homo sapiens, UniProt Q9Y5P4)
T1 sequence (Q9Y5P4 1-598 isoform Q9Y5P4-2): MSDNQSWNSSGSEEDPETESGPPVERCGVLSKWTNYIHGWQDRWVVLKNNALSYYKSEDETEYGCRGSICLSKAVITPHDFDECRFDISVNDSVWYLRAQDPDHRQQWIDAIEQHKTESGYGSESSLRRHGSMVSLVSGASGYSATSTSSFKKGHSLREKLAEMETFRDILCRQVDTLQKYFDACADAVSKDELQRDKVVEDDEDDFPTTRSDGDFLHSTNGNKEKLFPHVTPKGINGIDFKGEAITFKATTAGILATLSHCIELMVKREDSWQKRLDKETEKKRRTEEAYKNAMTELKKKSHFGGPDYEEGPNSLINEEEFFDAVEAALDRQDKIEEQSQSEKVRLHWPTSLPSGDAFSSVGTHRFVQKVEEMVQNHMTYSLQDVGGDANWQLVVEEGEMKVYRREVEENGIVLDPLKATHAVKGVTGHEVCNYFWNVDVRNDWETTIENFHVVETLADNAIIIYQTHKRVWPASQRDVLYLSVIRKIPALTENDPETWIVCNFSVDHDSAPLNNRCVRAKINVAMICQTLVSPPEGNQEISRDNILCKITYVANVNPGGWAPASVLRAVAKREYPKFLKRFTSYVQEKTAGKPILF
Test: NanoBRET live-cell CERT assay
Type: cell-based
Details: cells pre-treated with SACLAC
In short: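 HeLa cells (or CERT-deficient HeLa) were transfected with NLuc fused N-terminally to full-length CERT, split into 96-well plates next day and incubated overnight. Nano-Glo Vivazine live-cell substrate was added, then NR-Cer acceptor (0.2 µM, or titrated) with test compound. mBRET was read relative to untreated (100% BRET). Library screen at 0.2 µM in single determination; dose-response in triplicate, Hill fit.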

For CCCCCCCCCCCCCCC[C@@H](O)[C@H](CO)NC(=O)CCl [SACLAC], the “mBRET after pre-treatment with acid ceramidase inhibitor” value was “no effect on BRET efficiency; also recorded: only slightly elevated mBRET values”.
